Data from ChEMBL document CHEMBL1153405, “Complementary three-dimensional quantitative structure-activity relationship modeling of binding affinity and functional potency: a study on alpha4beta2 nicotinic ligands” (J Med Chem, 2009).

Experiments:
[1] = molecular target: T1, Neuronal acetylcholine receptor; alpha4/beta2 (Homo sapiens, UniProt P17787+P43681); test: Displacement of [3H]cytisine from human alpha4beta2 nAChR expressed in HEK293 cells; assay type: cell-based
[2] = molecular target: T1, Neuronal acetylcholine receptor; alpha4/beta2; test: Agonist activity at human alpha4beta2 nAChR expressed in HEK293 cells assessed as intracellular calcium level by FLIPR assay; assay type: functional, cell-based
Summary of the method: (§1)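 HEK-293 cells stably expressing human α4β2 (subunits cloned from IMR32) were grown in DMEM with 10% FBS at 37 °C and 5% CO2. They were plated on poly-D-lysine for 24 h, then loaded with 2 µM fluo-4/AM for 1.5 h at room temperature. Cells were washed into NMDG Ringer (10 mM CaCl2, pH 7.4) and read by FLIPR at 100 pM–100 µM. Background-subtracted responses were normalized to 100 µM (-)-nicotine, giving pEC50 and maximal efficacy; n = 4-8.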

[3] = molecular target: T1, Neuronal acetylcholine receptor; alpha4/beta2; test: Intrinsic activity at human alpha4beta2 nAChR expressed in HEK293 cells assessed as intracellular calcium level by FLIPR assay relative to (-)nicotine; assay type: cell-based; summary of the method: as §1

T1 sequence (P17787 whole entry): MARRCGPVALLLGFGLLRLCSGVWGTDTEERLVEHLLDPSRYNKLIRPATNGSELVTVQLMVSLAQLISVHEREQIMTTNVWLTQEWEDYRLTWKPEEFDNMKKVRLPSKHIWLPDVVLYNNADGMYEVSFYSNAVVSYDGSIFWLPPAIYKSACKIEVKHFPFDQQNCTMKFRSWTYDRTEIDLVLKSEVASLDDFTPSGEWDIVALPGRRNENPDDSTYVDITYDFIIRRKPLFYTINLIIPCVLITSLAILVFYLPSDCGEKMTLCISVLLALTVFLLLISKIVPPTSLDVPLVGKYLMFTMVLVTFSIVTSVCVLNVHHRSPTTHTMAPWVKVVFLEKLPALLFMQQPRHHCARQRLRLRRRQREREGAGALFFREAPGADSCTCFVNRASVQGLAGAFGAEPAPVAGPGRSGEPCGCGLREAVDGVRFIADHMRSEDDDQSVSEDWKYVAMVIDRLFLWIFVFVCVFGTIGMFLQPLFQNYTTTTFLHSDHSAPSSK
T1 sequence (P43681 whole entry): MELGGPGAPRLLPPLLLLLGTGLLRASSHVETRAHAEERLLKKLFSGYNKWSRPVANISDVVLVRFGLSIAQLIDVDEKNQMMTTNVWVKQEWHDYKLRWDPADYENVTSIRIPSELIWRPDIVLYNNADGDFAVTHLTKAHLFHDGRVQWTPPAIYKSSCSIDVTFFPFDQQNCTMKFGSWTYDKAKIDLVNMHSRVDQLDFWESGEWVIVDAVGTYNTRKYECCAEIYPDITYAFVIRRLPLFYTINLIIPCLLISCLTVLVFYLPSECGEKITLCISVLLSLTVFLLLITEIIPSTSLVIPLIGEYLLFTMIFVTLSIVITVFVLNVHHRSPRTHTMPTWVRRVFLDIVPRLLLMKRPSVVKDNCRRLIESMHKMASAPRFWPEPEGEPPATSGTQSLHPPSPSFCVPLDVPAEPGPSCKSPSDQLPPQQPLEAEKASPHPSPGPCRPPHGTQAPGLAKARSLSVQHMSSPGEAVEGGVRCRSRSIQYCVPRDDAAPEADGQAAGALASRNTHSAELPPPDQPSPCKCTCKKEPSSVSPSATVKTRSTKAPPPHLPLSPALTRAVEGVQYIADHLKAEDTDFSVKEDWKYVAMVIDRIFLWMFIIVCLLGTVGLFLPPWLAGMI

SMILES	IC50 [1] [nM]	EC50 [2] [nM]	Efficacy [3] [%]
COc1cncc(N2CCCNCCC2)c1	1	120	89
c1cncc(OC2CCCNC2)c1 (stereo not drawn)	191	32400	22
Clc1cncc(N2CCNCC2)c1		22900	41
c1cncc(OC[C@@H]2CCN2)c1	1.51		
c1cncc(N2CCCNCC2)c1		229	94
C1=C(c2cccnc2)CC2CCCC1N2 (stereo not drawn)	4.47	1200	34
c1cncc(OC2CCNC2)c1 (stereo not drawn)	100	28800	54
COc1cc(N2CCNCC2)cnc1Br		17000	68
Brc1cncc(N2CCCNCCC2)c1	2.82	182	73
CCOc1cc(N2CCCNCC2)cnc1Br	0.871	257	78
COCCOc1cncc(N2CCCNCC2)c1	2.4	8710	42
Brc1ccc(N2CCCNCCC2)cn1	0.447	1.29	139
C=COc1cc(N2CCCNCCC2)cnc1Br	0.38	240	90
Clc1ncc(N2CCNCC2)cc1Br	229	7940	98
CCSc1ccc(N2CCCNCC2)cn1	170	4470	53
Clc1ncc(N2CCCNCC2)cc1Br	1.41	57.5	85
C/C=C\Oc1cncc(N2CCCNCC2)c1	1.29	2090	45
COc1cc(N2CCCNCC2)cnc1Cl	0.676	91.2	116

SMILES	IC50 [1] [nM]	EC50 [2] [nM]	Efficacy [3] [%]
NC(=O)c1cncc(N2CCCNCC2)c1	20	12900	56
Oc1cncc(N2CCCNCC2)c1	2.4	141	120
Brc1ccc(N2CCCNCC2)cn1	1	64.6	88
Clc1cc(N2CCCNCC2)cnc1Br	1.41	15.1	102
COc1ccc(N2CCCNCC2)cn1	170	11000	88
Clc1cncc(N2CCCNCCC2)c1	2	170	103
C=COc1cncc(N2CCNCC2)c1	191	7590	18
C=COc1cncc(N2CCCNCC2)c1	5.01	1100	61
C=COc1cc(N2CCCNCC2)cnc1Br	0.646	110	80
c1cncc(N2CCCNCCC2)c1	0.891	36.3	78
COc1cncc(C2=CC3CCCC(C2)N3)c1 (stereo not drawn)	3.02	4370	13
Cc1ncc(N2CCNCC2)cc1Cl	525	26900	74
Oc1cc(N2CCCNCC2)cnc1I	21.9	479	104
Clc1cncc(OC2CCCNC2)c1 (stereo not drawn)	240	1410	15
C1=C(c2cccnc2)CC2CCC1N2 (stereo not drawn)	6.76	1000	66
c1ccc2ncc(N3CCCNCC3)cc2c1	6.61	3630	33
COc1cncc(N2CCCNCC2)c1	1.91	1410	66
Brc1ccc(N2CCNCC2)cn1	182	2510	129
